Test results reported in BindingDB's records for doi:10.1016/s0960-894x(02)00170-1 (Kingston University, 2002).

Target: T1, Steryl-sulfatase (Homo sapiens, UniProt P08842)
T1 sequence (P08842 whole entry): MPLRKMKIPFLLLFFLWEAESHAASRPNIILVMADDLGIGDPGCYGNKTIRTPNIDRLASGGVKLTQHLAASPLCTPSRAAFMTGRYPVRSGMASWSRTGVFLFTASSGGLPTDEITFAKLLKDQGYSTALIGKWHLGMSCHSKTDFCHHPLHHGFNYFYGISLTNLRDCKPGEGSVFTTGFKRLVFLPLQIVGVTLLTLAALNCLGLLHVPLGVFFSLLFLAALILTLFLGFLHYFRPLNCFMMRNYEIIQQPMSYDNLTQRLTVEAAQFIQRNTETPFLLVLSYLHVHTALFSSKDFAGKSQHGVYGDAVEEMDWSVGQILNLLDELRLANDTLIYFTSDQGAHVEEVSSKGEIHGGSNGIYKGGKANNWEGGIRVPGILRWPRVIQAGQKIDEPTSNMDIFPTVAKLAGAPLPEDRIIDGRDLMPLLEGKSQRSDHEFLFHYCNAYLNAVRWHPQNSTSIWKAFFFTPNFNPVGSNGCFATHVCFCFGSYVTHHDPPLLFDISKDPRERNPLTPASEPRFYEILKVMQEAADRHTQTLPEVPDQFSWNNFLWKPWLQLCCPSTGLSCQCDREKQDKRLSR
Assay: Compound was evaluated for its inhibitory activity against estrone sulfatase enzyme
Summary of the method: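 They are added to tubes holding [3H]estrone sulfate (300,000 dpm) and inhibitor, which was dried from ethanol under nitrogen. Incubation runs 20 min at 37 °C and is quenched with toluene. Radioactivity in the toluene extract is counted. Triplicates are run alongside no-inhibitor controls and boiled-microsome blanks.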

Row | Compound | IC50 [µM]
1 | CCCCOC(=O)c1ccc(-c2ccc(OS(N)(=O)=O)cc2)cc1 | 5.8
2 | N#Cc1ccc(-c2ccc(OS(N)(=O)=O)cc2)cc1 | 6.7
3 | Cc1cc(=O)oc2cc(OS(N)(=O)=O)ccc12 [4-methyl-2-oxo-2H-chromen-7-yl sulfamate] | 10
4 | NS(=O)(=O)Oc1ccc(-c2ccccc2)cc1 [Sulfamic acid biphenyl-4-yl ester] | 76.1

The next compounds have a lower IC50 than those just listed; values first:

Row | IC50 [µM] | Compound
5 | 5.2 | COC(=O)c1ccc(-c2ccc(OS(N)(=O)=O)cc2)cc1
6 | 4.2 | CCOC(=O)c1ccc(-c2ccc(OS(N)(=O)=O)cc2)cc1
7 | 3.5 | CCCOC(=O)c1ccc(-c2ccc(OS(N)(=O)=O)cc2)cc1
